ChEMBL document CHEMBL1944540, “Synthesis, molecular docking and biological evaluation of 1,3,4-oxadiazole derivatives as potential immunosuppressive agents” (Bioorg Med Chem, 2012)

What follows are compounds tested on T-cell (assay: Selectivity index, ratio of CC50 for lymph node T cell to IC50 for lymph node T cell).
Type: functional

SMILES | Ratio CC50/IC50
C/C=C/C[C@@H](C)[C@@H](O)[C@H]1C(=O)N[C@@H](CC)C(=O)N(C)CC(=O)N(C)[C@@H](CC(C)C)C(=O)N[C@@H](C(C)C)C(=O)N(C)[C@@H](CC(C)C)C(=O)N[C@@H](C)C(=O)N[C@H](C)C(=O)N(C)[C@@H](CC(C)C)C(=O)N(C)[C@@H](CC(C)C)C(=O)N(C)[C@@H](C(C)C)C(=O)N1C [CYCLOSPORINE] | 196.86

Each compound was assayed against Phosphatidylinositol 4,5-bisphosphate 3-kinase catalytic subunit gamma isoform (Homo sapiens, UniProt P48736) (assay: Inhibition of PI3Kgamma after 4 hrs).
In short: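 Recombinant PI3Kγ incubated 4 h at room temperature with or without compound at final concentrations of 3, 10, 30 and 50 μM.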

Sequence of Phosphatidylinositol 4,5-bisphosphate 3-kinase catalytic subunit gamma isoform (P48736 whole entry, canonical isoform): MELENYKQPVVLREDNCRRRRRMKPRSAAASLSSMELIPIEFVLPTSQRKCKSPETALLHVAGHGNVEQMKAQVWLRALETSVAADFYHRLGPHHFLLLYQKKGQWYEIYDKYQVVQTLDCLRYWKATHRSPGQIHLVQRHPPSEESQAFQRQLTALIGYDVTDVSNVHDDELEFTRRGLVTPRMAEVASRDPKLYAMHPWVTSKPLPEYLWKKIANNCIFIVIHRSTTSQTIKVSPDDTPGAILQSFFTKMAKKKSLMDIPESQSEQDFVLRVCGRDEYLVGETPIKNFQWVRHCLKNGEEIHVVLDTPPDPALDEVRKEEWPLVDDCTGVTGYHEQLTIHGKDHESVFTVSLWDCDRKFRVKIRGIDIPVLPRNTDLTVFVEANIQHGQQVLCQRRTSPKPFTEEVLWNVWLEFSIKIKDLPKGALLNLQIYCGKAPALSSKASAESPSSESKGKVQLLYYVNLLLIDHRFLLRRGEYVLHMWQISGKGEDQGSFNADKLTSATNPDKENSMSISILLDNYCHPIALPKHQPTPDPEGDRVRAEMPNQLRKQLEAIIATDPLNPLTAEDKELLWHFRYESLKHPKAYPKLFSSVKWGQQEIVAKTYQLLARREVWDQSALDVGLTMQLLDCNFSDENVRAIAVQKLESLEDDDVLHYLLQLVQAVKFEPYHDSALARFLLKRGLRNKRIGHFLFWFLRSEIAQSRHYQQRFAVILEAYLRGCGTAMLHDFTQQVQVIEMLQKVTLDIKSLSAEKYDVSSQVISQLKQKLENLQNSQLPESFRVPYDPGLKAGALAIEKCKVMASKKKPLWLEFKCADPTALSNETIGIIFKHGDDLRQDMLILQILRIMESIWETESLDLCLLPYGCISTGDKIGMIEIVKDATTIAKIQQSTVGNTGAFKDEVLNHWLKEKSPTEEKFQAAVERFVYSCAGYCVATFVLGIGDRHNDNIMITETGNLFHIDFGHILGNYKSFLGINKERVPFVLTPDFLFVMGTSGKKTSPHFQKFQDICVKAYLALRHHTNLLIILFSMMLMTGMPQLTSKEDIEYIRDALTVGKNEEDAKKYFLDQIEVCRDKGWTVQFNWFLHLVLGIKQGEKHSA

SMILES | IC50
CC(=O)Oc1ccccc1C1OC(c2ccc3c(c2)OCCO3)=NN1C(C)=O (stereo unspecified) | 2060 nM
CC(=O)Oc1ccc(Cl)cc1C1OC(c2ccc3c(c2)OCCO3)=NN1C(C)=O (stereo unspecified) | 980 nM
CC(=O)Oc1ccc(Br)cc1C1OC(c2ccc3c(c2)OCCO3)=NN1C(C)=O (stereo unspecified) | 1310 nM
CC(=O)Oc1c(Cl)cc(Cl)cc1C1OC(c2ccc3c(c2)OCCO3)=NN1C(C)=O (stereo unspecified) | 1750 nM
CC(=O)Oc1c(Br)cc(Br)cc1C1OC(c2ccc3c(c2)OCCO3)=NN1C(C)=O (stereo unspecified) | 1980 nM
